Active and inactive are the calls of the source.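 Rule for the calls, unless noted: active = NADPH fluorescence slope more negative than the mean of all samples by about 3 SD, 99.7% confidence; inactive = the rest.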
How the values were obtained:
[1] = inhibitors of TNFa-induced NFkB p65 translocation, primary screen, imaging, HUVEC, MLSMR starter and 10KST1 sets (AID 438;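 active = inhibition above 20% together with a positive visual image hit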;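 note: compound added about 3h40 before a 20 min TNFalpha stimulation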;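 for inhibition: signal is the nuclear over cytoplasmic p65 intensity ratio per well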); settings: HUVEC TNFa-induced p65 nuclear translocation; cell count: measured here: nuclei count (cytotoxicity indicator), at 2.08 µM; inhibition: at 2 µM, stronger effect = higher value, 0% TNFa-plus-vehicle, 100% no-TNFa wells
[2] = reduction of polyQ htt aggregates in cells – imaging, exon1htt(103Q)mCFP cells, high-content imaging, primary screen (AID 483;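 active = visual image review flags a hit and inhibition of aggregation exceeds 20%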;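 note: compound exposure lasted 3 days before fixation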;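 for nuclei count: percent of the per-plate median nuclei count of sample wells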); settings: exon1htt(103Q)mCFP cell line, aggregate imaging, at 2 µM; inhibition of aggregation: stronger effect = higher value; nuclei count: measured here: cell count, toxicity
[3] = endothelial E-selectin expression blockers – imaging, HUVEC, immunofluorescence, MLSMR starter and 10KST1 sets, primary screen (AID 487;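 active = visually confirmed hit in the image check and inhibition above 20%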;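 for inhibition: signal is fraction of cell area covered by stained E-selectin grains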;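 for nuclei count: 100% = median nuclei count of all wells on the same plate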); settings: HUVEC TNFalpha-induced E-selectin immunofluorescence imaging, at 2 µM; inhibition: stronger effect = higher value; nuclei count: measured here: cell number, toxicity
[4] = molecular target: Voltage-gated potassium channel subunit beta-2 (Rattus norvegicus) (UniProt P62483); test: inhibitors of rat Kvbeta2 reductase activity – biochemical, NADPH fluorescence, primary screen (AID 622;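 active = fluorescence slope higher than the sample average by over 3 SD, cut at about -0.22 in these data, passing the limit was not always enough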;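 note: slope of raw intensity against log time taken from 70 to 1610 s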); settings: recombinant KvBeta, 4-cyanobenzaldehyde reduction, at 10 µM, stronger effect = higher value
[5] = molecular target: Voltage-gated potassium channel subunit beta-2 (Rattus norvegicus) (UniProt P62483); test: enhancers of rat Kvbeta2 NADPH turnover – biochemical, NADPH fluorescence, primary screen (AID 623); settings: Recombinant KvBeta, NADPH fluorescence decrease slope, 10 min; at 10 µM; stronger effect = lower value;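 note: fluorescence intensity change per second fitted from 20 to 320 s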
[6] = molecular target: Muscarinic acetylcholine receptor M4 (Homo sapiens) (UniProt P08173); test: M4-linked GIRK flux change, two-sided – cell-based, HEK293 M4/GIRK, thallium flux, BTC-AM, M4 allosteric agonist project, primary screen (AID 625;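 active = fluorescence slope after compound addition differing from the mean of all tested samples at 99.7% confidence, mostly higher but some lower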;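 note: thallium influx through GIRK channels coupled to M4 in HEK293 cells with BTC-AM dye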); settings: at 10 µM, actives lie on both sides
Summary of the method: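 assay system = HEK293 cells with M4 receptor and GIRK channels | medium = pH 7.3 thallium assay buffer | doses = 10 µM final, single point | timing = cells overnight at 37 °C, BTC-AM loading 1 h, reads 2 min total | signal = BTC-AM fluorescence, 1 Hz kinetic reads | read-out = post-addition slope, 15–24 s, of baseline-normalized fluorescence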

[7] = blockers of RIG-like receptor reporter activation – cell-based, Sendai virus stimulus, luciferase, 10K MLSCN set, TLR/RLR signaling modifier project, primary screen (AID 602276;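 active = inhibition at or above 50% at 10 µM; inactive = inhibition below 50%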;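 note: firefly luciferase from ISG56 promoter only with Renilla not read in this screen; 0% = Sendai virus plus DMSO and 100% = medium plus DMSO without virus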); settings: HEK293 RL24 IRF3 luciferase reporter, at 10 µM, stronger effect = higher value
[8] = TLR3 IRF3 reporter activation blockers – cell-based, poly I:C stimulus, luciferase, 10K MLSCN set, primary screen (AID 602277;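 active = inhibition of the reporter signal at or above 50%; inactive = inhibition below 50%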); settings: HEK293-TLR3 RL24 IRF3 luciferase reporter, at 10 µM, stronger effect = higher value

Chain of Voltage-gated potassium channel subunit beta-2 (Rattus norvegicus) (P62483 whole entry, looked up): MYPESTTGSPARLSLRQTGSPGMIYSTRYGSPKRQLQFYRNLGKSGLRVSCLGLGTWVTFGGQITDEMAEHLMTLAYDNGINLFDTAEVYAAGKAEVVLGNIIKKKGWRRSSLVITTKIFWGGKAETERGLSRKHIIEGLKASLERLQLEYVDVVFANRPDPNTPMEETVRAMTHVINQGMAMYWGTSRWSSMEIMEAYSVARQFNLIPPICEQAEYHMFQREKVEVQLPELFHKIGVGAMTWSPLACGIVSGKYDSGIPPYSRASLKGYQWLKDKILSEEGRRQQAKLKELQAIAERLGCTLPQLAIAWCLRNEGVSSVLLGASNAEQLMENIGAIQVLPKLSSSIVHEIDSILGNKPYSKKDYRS
Chain of Muscarinic acetylcholine receptor M4 (Homo sapiens) (P08173 whole entry, looked up): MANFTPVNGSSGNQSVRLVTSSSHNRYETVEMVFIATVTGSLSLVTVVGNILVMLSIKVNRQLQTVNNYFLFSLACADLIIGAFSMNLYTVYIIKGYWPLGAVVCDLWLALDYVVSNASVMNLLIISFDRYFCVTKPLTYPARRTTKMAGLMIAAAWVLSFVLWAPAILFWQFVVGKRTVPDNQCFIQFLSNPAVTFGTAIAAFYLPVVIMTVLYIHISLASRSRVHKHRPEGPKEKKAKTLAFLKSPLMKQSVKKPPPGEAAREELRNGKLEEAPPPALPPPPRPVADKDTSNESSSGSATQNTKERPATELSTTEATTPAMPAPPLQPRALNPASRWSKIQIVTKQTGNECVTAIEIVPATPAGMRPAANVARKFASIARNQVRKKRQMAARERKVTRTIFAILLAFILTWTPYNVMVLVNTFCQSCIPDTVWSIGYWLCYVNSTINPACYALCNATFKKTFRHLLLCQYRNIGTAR

| Structure (SMILES) | cell count [1] | inhibition [1] | inhibition of aggregation [2] | nuclei count [2] [%] | inhibition [3] | nuclei count [3] [%] | fluorescence slope [4] | NADPH fluorescence slope [5] | fluorescence slope [6] | inhibition [7] | inhibition [8] |
| --- | --- | --- | --- | --- | --- | --- | --- | --- | --- | --- | --- |
| CCc1ncc(C(O)c2cccc(OC)c2OC)n1C (stereo not drawn) | 335 | 2.8% (inactive) | 7.4% (inactive) | 96.1 | 17.7% (inactive) | 126 | -0.451 (inactive) | -2.7e-05 (inactive) | 0.00484 (inactive) | 23.2% (inactive) | 24% (inactive) |
| Cc1ccc(F)cc1NC(=O)c1cccc2nccnc12 | 532 | -45.9% (inactive) | -49.2% (inactive) | 13.4 | -61% (inactive) | 108 | -0.554 (inactive) | 2e-05 (inactive) | 0.00494 (inactive) | -11.7% (inactive) | -19.2% (inactive) |
| O=C(O)Cn1cc2c(n1)CCCC2 | 638 | 0.2% (inactive) | -7.3% (inactive) | 104 | 13.9% (inactive) | 114 | -0.395 (inactive) | 6.4e-05 (inactive) | 0.00644 (inactive) | 9.43% (inactive) | 8.73% (inactive) |
| CCCN(CCC)C(=O)CSc1nc2ccccc2c(=O)n1C1CCCC1 | 475 | 3% (inactive) | -13.4% (inactive) | 93.4 | -7.5% (inactive) | 117 | -0.452 (inactive) | -1.1e-05 (inactive) | 0.00476 (inactive) | 15.9% (inactive) | 10.1% (inactive) |
| CCOC(=O)C(C)On1c(SC(C)C(=O)OCC)nc2ccccc2c1=O (stereo not drawn) | 808 | -3.9% (inactive) | 10.3% (inactive) | 103 | -57.6% (inactive) | 107 | -0.582 (inactive) | -5.7e-05 (inactive) | 0.0065 (inactive) | 20% (inactive) | 20% (inactive) |
| CC1(C)CC(=O)C2=C(C1)N(Cc1ccco1)C(=O)C2(NC(=O)C1CCCCC1)C(F)(F)F (stereo not drawn) | 670 | -2.6% (inactive) | 9.8% (inactive) | 111 | -51% (inactive) | 116 | -0.453 (inactive) | -6.1e-05 (inactive) | 0.00581 (inactive) | 16.7% (inactive) | 21.1% (inactive) |
| COc1cc(OC)c(C(=O)Nc2ccc(N(C)C)cc2)cc1OC | 369 | 5.2% (inactive) | 7.1% (inactive) | 94 | -85.5% (inactive) | 116 | -0.448 (inactive) | -4.1e-05 (inactive) | 0.00454 (inactive) | -79.1% (inactive) | 99.1% (active) |
| CC(C(=O)N1CC2(C)CC1CC(C)(C)C2)N1C(=O)c2ccccc2C1=O (stereo not drawn) | 239 | 5.1% (inactive) | 14.3% (inactive) | 99.8 | -114% (inactive) | 95.5 | -0.504 (inactive) | -5.6e-05 (inactive) | 0.00376 (inactive) | 20.7% (inactive) | 17.3% (inactive) |
| O=C(c1cccs1)c1cn(CC(=O)N2CCc3ccccc3C2)c2ccccc12 | 785 | -2.9% (inactive) | -15.5% (inactive) | 100 | -137% (inactive) | 123 | -0.519 (inactive) | -3.8e-05 (inactive) | 0.00668 (inactive) | 11.1% (inactive) | 8.88% (inactive) |
| CC(=O)Nc1ccc(S(=O)(=O)N2CCN(Cc3ccncc3)CC2)cc1 | 679 | -5.8% (inactive) | -14% (inactive) | 123 | -26.1% (inactive) | 126 | -0.451 (inactive) | -3.2e-05 (inactive) | 0.00451 (inactive) | 18.9% (inactive) | 16.4% (inactive) |
| COc1cccc(-c2cc(C(=O)Nc3cc(C)n(Cc4ccc(Cl)cc4)n3)no2)c1 | 498 | -5.7% (inactive) | 10.2% (inactive) | 100 | 38.9% (inactive) | 100 | -0.211 (inactive) | -2.5e-05 (inactive) | 0.0105 (inactive) | 18.7% (inactive) | -60.3% (inactive) |
| O=C(NCC1CCCO1)C1CC(c2ccc(Cl)c(Cl)c2)=NO1 (stereo not drawn) | 838 | -0.7% (inactive) | 4.4% (inactive) | 103 | -247% (inactive) | 132 | -0.472 (inactive) | -3.1e-05 (inactive) | 0.00536 (inactive) | 3.78% (inactive) | -3.62% (inactive) |
| Cc1ccc(-c2noc(C3CCCN(C(=O)c4ccc(F)cc4F)C3)n2)cc1 (stereo not drawn) | 753 | -11.3% (inactive) | 1.1% (inactive) | 58.6 | -21.5% (inactive) | 124 | -0.274 (inactive) | -6.5e-06 (inactive) | 0.00592 (inactive) | -9.91% (inactive) | -43.3% (inactive) |
| C=CCC(Nc1ccco1)c1ccccc1 (stereo not drawn) | 393 | 2.5% (inactive) | 3.4% (inactive) | 112 | -17.9% (inactive) | 114 | -0.498 (inactive) | -2.9e-05 (inactive) | 0.00454 (inactive) | 19% (inactive) | 19.6% (inactive) |
| O=C(COn1nnc2ccc(C(F)(F)F)cc21)Nc1nnc(-c2ccccc2)o1 | 704 | -3.6% (inactive) | -0.6% (inactive) | 110 | 108% (active) | 80.2 | -0.503 (inactive) | -0.000163 (inactive) | 0.005 (inactive) | 2.7% (inactive) | 10.1% (inactive) |
| Cc1ccc(Cn2c(C)nc3c(c2=O)c2nc4ccccc4nc2n3Cc2ccco2)cc1 | 623 | -5.4% (inactive) | -11% (inactive) | 111 | -33.1% (inactive) | 91.7 | -0.557 (inactive) | -5.9e-05 (inactive) | 0.00181 (inactive) | 16.5% (inactive) | 28.3% (inactive) |
| Cc1cc2oc(C(=O)NC3CCS(=O)(=O)C3)c(C)c2cc1C (stereo not drawn) | 328 | 5.6% (inactive) | -2.9% (inactive) | 97 | -75.1% (inactive) | 118 | -0.576 (inactive) | -3.1e-05 (inactive) | 0.00365 (inactive) | 9.17% (inactive) | -12% (inactive) |
| COc1cccc(CN(C)CC(=O)NC(=O)NCc2ccco2)c1 | 608 | 2.7% (inactive) | -3.5% (inactive) | 101 | -58.6% (inactive) | 180 | -0.49 (inactive) | 2.9e-05 (inactive) | 0.00617 (inactive) | -13.4% (inactive) | -18.8% (inactive) |
| Cc1ccccc1CSCC(=O)c1c(N)n(C)c(=O)n(C)c1=O | 395 | 2.8% (inactive) | -5.9% (inactive) | 96.5 | 34.1% (inactive) | 103 | -0.475 (inactive) | 3.9e-05 (inactive) | 0.00961 (inactive) | -5.02% (inactive) | -20.8% (inactive) |
| [O-][n+]1onc2c1CCc1nnc(-c3ccccc3)cc1-2 | 320 | -0.8% (inactive) | 7.5% (inactive) | 102 | -7.3% (inactive) | 123 | -0.598 (inactive) | 2.3e-05 (inactive) | 0.00387 (inactive) | -0.775% (inactive) | -6.53% (inactive) |
| CCOC(=O)c1c(C)oc2ccc(O)c(CN(C)C)c12 | 663 | 1.9% (inactive) | 16.5% (inactive) | 105 | -211% (inactive) | 108 | -0.551 (inactive) | -6.7e-06 (inactive) | 0.00733 (inactive) | 8.53% (inactive) | 20% (inactive) |
| COC(=O)c1[nH]c(C)c(/C(O)=C2\C(=O)C(=O)N(CCCN3CCOCC3)C2c2ccccn2)c1C (stereo not drawn) | 814 | 0.6% (inactive) | 14.2% (inactive) | 110 | -1.3% (inactive) | 113 | -0.473 (inactive) | -2.7e-06 (inactive) | 0.00368 (inactive) | 12.3% (inactive) | 9.49% (inactive) |
| O=C(Nc1ccncc1)c1cncc(Br)c1 | 718 | -3% (inactive) | -6.3% (inactive) | 98 | -153% (inactive) | 114 | -0.243 (inactive) | -9.4e-06 (inactive) | 0.00626 (inactive) | 1.8% (inactive) | 0.632% (inactive) |
| Cc1cc(NS(=O)(=O)c2ccc(NC(=O)C(C)N3C(=O)c4ccccc4C3=O)cc2)nc(C)n1 (stereo not drawn) | 257 | -2.1% (inactive) | 4.6% (inactive) | 98.5 | -11.1% (inactive) | 90.8 | -0.557 (inactive) | -5.8e-05 (inactive) | 0.00257 (inactive) | 14.9% (inactive) | 18.8% (inactive) |
| CCOC(=O)C1CCN(C(=O)Nc2ccc(Cl)cc2Cl)CC1 | 262 | 0% (inactive) | 25.3% (inactive) | 89.6 | -16.8% (inactive) | 80.6 | -0.463 (inactive) | -4.6e-05 (inactive) | 0.00434 (inactive) | 14% (inactive) | 1.16% (inactive) |
| O=C(CSc1nc2[nH]ncc2c(=O)n1-c1ccccc1Br)NCc1ccco1 | 517 | -24% (inactive) | -8.3% (inactive) | 83.4 | -15.2% (inactive) | 95 | -0.549 (inactive) | -3.1e-05 (inactive) | 0.00777 (inactive) | 22.2% (inactive) | 28.1% (inactive) |
| CCN(CC(=O)NC(=O)NCc1ccco1)Cc1nc2ccccc2c(=O)[nH]1 | 407 | -20.9% (inactive) | -36.6% (inactive) | 97.9 | 63.7% (active) | 68.4 | -0.561 (inactive) | -5.5e-05 (inactive) | 0.0066 (inactive) | 15.7% (inactive) | 15% (inactive) |
| COCCn1c(=O)[nH]c2cc(C(=O)NCCCN3CCN(c4ccc(F)cc4)CC3)ccc2c1=O | 333 | 21.3% (inactive) | -5.1% (inactive) | 107 | -22.8% (inactive) | 111 | -0.472 (inactive) | -3.1e-05 (inactive) | 0.00483 (inactive) | 16.2% (inactive) | 9.46% (inactive) |

Source: PubChem BioAssay
